Assay results taken from ChEMBL document CHEMBL1145803, “Characterization of a series of 3-amino-2-phenylpropene derivatives as novel bovine chromaffin vesicular monoamine transporter inhibitors” (J Med Chem, 2003).

Legend:
[1] = target: Synaptic vesicular amine transporter (Bos taurus) (UniProt Q27963); assay: Km DA/Ki ratio was determined by different ghost preparations
How it was run: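 Ratio of Km for dopamine to Ki, each measured on the same ghost preparation in the dopamine uptake competitive-inhibition kinetics; used to normalize Km variation between ghost preparations.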

[2] = target: Synaptic vesicular amine transporter (Bos taurus, UniProt Q27963); assay: Inhibitory constant for dopamine uptake into resealed bovine chromaffin granule ghosts through the vesicular monoamine transporter
Sequence of Synaptic vesicular amine transporter (Q27963 whole entry): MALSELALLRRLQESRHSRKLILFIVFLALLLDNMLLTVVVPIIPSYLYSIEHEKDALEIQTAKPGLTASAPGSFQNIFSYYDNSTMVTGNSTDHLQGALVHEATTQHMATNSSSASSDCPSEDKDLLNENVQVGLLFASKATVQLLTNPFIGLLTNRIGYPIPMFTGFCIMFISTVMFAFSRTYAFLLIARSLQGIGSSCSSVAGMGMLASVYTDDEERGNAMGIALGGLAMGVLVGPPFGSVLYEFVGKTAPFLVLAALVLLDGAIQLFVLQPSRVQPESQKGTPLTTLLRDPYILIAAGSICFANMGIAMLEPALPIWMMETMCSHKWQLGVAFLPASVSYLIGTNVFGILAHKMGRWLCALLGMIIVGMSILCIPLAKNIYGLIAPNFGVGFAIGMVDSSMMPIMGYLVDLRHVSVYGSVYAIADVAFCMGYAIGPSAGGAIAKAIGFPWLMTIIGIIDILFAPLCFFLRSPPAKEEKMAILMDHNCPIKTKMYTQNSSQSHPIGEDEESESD
How it was run: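 Resealed bovine chromaffin granule ghosts (20 mM Tris phosphate, 100 mM KCl, 150 mM sucrose, 10 mM fumarate, 100 µg/mL catalase, no ascorbate, pH 7.0; Ficoll/sucrose purified) preincubated 10 min at 30 °C in 0.3 M sucrose, 10 mM HEPES, 5 mM Mg-ATP, 5 mM MgSO4, catalase. Inhibitor (0 or 200 µM) added 2 min, then DA at six concentrations. Pellet catecholamines by HPLC-EC; Ki from competitive inhibition fit.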

Sequence of Synaptic vesicular amine transporter (Bos taurus) (Q27963 whole entry): as above

Row | Structure (SMILES) | Ratio [1] | Ki [2]
1 | C=C(CN)c1ccc(C)cc1 | 0.59 | 55.9 µM
2 | C=C(CNC)c1ccc(O)cc1 | 0.39 | 93.7 µM
3 | C=C(CN)c1ccc(I)cc1 | 2.96 | 12.9 µM
4 | C=C(CN(CC)CC)c1ccc(O)cc1 | 0.15 | 202 µM
5 | C=C(c1ccccc1)C(C)N (configuration not stated) | 0.41 | 78.4 µM
6 | C=C(CN)c1ccc(Cl)cc1 | 1.76 | 18 µM
7 | C=C(CN)c1cccc(OC)c1 | 0.76 | 30.2 µM
8 | C=C(CN)c1ccc(Br)cc1 | 1.79 | 17.7 µM
9 | C=C(CN)c1cccc(O)c1 | 1.4 | 16.7 µM
10 | C=C(c1ccc(O)cc1)C(C)N(CC)CC (configuration not stated) | 0.15 | 207 µM
11 | NC/C(=C\Br)c1ccc(O)cc1 | 0.46 | 50 µM
12 | C=C(CN)c1ccc(OC)cc1 | 0.33 | 102 µM
13 | C=C(C[n+]1ccccc1)c1ccccc1 | 0.12 | 241 µM
14 | C=C(CN)c1ccc(O)cc1 | 1.52 | 15.5 µM
15 | C=C(CN)c1ccc(F)cc1 | 0.8 | 42.3 µM
16 | C=C(CN)c1ccccc1 | 0.57 | 40.3 µM
